Among the data in ChEMBL document CHEMBL2311478, “Macrolactonolides: a novel class of anti-inflammatory compounds” (Bioorg Med Chem, 2013) are EC50, Drug uptake and Activity values, retold here.

Data set [1] deals with T1, Glucocorticoid receptor (Homo sapiens, UniProt P04150).
T1 sequence (P04150 whole entry): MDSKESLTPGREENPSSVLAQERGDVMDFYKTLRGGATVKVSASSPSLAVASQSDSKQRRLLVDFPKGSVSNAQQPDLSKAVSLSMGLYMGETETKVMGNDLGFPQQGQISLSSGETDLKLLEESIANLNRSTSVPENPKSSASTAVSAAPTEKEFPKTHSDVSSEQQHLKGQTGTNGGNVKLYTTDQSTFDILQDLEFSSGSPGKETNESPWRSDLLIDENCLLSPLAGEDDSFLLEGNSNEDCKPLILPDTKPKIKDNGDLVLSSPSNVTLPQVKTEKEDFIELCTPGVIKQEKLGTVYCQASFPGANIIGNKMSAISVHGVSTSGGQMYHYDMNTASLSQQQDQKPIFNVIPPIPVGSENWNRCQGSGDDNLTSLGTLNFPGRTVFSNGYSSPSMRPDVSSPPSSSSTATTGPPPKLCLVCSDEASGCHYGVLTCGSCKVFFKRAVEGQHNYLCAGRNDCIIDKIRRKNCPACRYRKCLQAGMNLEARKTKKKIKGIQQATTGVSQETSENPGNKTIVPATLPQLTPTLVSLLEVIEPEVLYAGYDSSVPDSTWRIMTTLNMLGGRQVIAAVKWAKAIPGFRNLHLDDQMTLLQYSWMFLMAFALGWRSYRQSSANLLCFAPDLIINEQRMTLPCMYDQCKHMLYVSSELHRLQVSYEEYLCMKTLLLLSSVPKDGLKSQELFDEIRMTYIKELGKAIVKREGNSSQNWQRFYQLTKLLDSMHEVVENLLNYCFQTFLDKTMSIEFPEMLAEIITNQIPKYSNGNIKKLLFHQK
The experiment in a line: Displacement of [3H]-dexamethasone human glucocorticoid receptor alpha expressed in 293 MSR cells after 60 mins by scintillation counting. It counts as cell-based. In general terms: Loss of bound radioactivity is the signal in a displacement assay; it reports binding, not function.

The target in data set [2] is T1, Glucocorticoid receptor. The experiment in a line: Binding affinity to glucocorticoid receptor (unknown origin) by fluorescence polarization competitive binding assay.
Data set [3] is described as follows: Drug uptake in mouse J774A1 cells at 10 uM after 3 hrs by LC-MS/MS method. The format is ADME, cell-based. The note with it: j774.a1, 3 h. The procedure, abridged: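 Uptake in J774A.1 macrophages seeded two days before at 2 × 10^5 cells/well. Cells were exposed to 10 µM compound for 3 h in DMEM/25 mM Hepes without supplements, washed with ice-cold PBS and lysed in 0.5% Triton X-100. Lysate was measured by LC–MS/MS, using a cell volume of 1.68 µL per 10^6 cells. Result is the I/E ratio, with E taken as 10 µM.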

Data set [4] can be described thus: Drug uptake in mouse J774A1 cells assessed as compound retention at 10 uM after 3 hrs by LC-MS/MS method. It counts as ADME, cell-based. As to conditions: j774.a1, 3 h. In short, it runs like this: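 J774A.1 cells were loaded with 10 µM compound for 3 h in DMEM/25 mM Hepes, then incubated 3 h in fresh medium. Cells were washed, lysed in 0.5% Triton X-100 and analysed by LC–MS/MS. Retention is the percentage of the initially accumulated amount remaining. Triplicates, mean ± SD from one representative experiment.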

The test system of data set [5] is Rattus norvegicus. The experiment in a line: Antiinflammatory activity against ovalbumin-induced airway allergic Brown-Norway rat model assessed as decrease of macrophages in bronchoalveolar lavage fluid at 11 mg/kg administered intranasally as dry powder measured on day 29 after ovalbumin challenge. It counts as functional, organism-based. Also on record: dose 11 mg/kg. As to conditions: Lung.

The test system of data set [6] is Rattus norvegicus. The experiment in a line: Antiinflammatory activity against ovalbumin-induced airway allergic Brown-Norway rat model assessed as decrease of eosinophils in bronchoalveolar lavage fluid at 11 mg/kg administered intranasally as dry powder measured on day 29 after ovalbumin challenge (reference value: 53.1%). It counts as functional, Lung. Also on record: scale not given: the % may be the effect or the level left.

Data set [7] has as its system Rattus norvegicus. Nature of the data set: Antiinflammatory activity against ovalbumin-induced airway allergic Brown-Norway rat model assessed as decrease of neutrophils in bronchoalveolar lavage fluid at 11 mg/kg administered intranasally as dry powder measured on day 29 after ovalbumin challenge. It counts as functional, organism-based. More on the design: dose 11 mg/kg.

Each structure is given as a SMILES string. The source made the active and inactive calls. No cut-off for these calls is given here. Bounds are passed on as bounds.

What is called EC50 is the concentration giving half of the maximal effect.

Take `CC[C@H]1OC(=O)[C@H](C)[C@@H](O[C@H]2C[C@@](C)(OC)[C@@H](O)[C@H](C)O2)[C@H](C)[C@@H](O[C@@H]2O[C@H](C)C[C@H](N(C)C)[C@H]2O)[C@](C)(O)C[C@@H](C)CN(CCCNC(=O)[C@@]2(O)[C@H](C)C[C@H]3[C@@H]4C[C@H](F)C5=CC(=O)C=C[C@]5(C)[C@H]4[C@@H](O)C[C@@]32C)[C@H](C)[C@@H](O)[C@]1(C)O`: the EC50 was over 25 µM at Glucocorticoid receptor [1] and 1.44 µM on Glucocorticoid receptor [2].

As for `CC[C@H]1OC(=O)[C@H](C)[C@@H](O[C@H]2C[C@@](C)(OC)[C@@H](O)[C@H](C)O2)[C@H](C)[C@@H](O[C@@H]2O[C@H](C)C[C@H](N(C)C)[C@H]2O)[C@](C)(O)C[C@@H](C)CN(CCCNC(=O)[C@H]2[C@H](C)C[C@H]3[C@@H]4C[C@H](F)C5=CC(=O)C=C[C@]5(C)[C@@]4(F)[C@@H](O)C[C@@]32C)[C@H](C)[C@@H](O)[C@]1(C)O`, the EC50 at Glucocorticoid receptor [1] came out at 0.53 µM; on Glucocorticoid receptor [2] it was 0.09 µM.

On to `CC[C@H]1OC(=O)[C@H](C)[C@@H](O[C@H]2C[C@@](C)(OC)[C@@H](O)[C@H](C)O2)[C@H](C)[C@@H](O[C@@H]2O[C@H](C)C[C@H](N(C)C)[C@H]2O)[C@](C)(O)C[C@@H](C)CN(CCCNC(=O)[C@@]2(O)CC[C@H]3[C@@H]4CCC5=CC(=O)C=C[C@]5(C)[C@H]4[C@@H](O)C[C@@]32C)[C@H](C)[C@@H](O)[C@]1(C)O`, for which the figures for the EC50 at Glucocorticoid receptor [1] and on Glucocorticoid receptor [2] were over 25 µM and over 10 µM, respectively.

For the compound `CC[C@H]1OC(=O)[C@H](C)[C@@H](O)[C@H](C)[C@@H](O[C@@H]2O[C@H](C)C[C@H](N(C)C)[C@H]2O)[C@](C)(O)C[C@@H](C)CN(CCCNC(=O)[C@@]2(O)[C@H](C)C[C@H]3[C@@H]4C[C@H](F)C5=CC(=O)C=C[C@]5(C)[C@@]4(F)[C@@H](O)C[C@@]32C)[C@H](C)[C@@H](O)[C@]1(C)O`, the EC50 at Glucocorticoid receptor [1] came out at 3.36 µM; at Glucocorticoid receptor [2], 0.69 µM.

Regarding `CC[C@H]1OC(=O)[C@H](C)[C@@H](O)[C@H](C)[C@@H](O[C@@H]2O[C@H](C)C[C@H](N(C)C)[C@H]2O)[C@](C)(O)C[C@@H](C)CN(CCCNC(=O)[C@@]2(O)[C@H](C)C[C@H]3[C@@H]4CCC5=CC(=O)CC[C@]5(C)[C@H]4[C@@H](O)C[C@@]32C)[C@H](C)[C@@H](O)[C@]1(C)O`, the values for the EC50 on Glucocorticoid receptor [1] and on Glucocorticoid receptor [2] were over 25 µM and 6.2 µM, respectively.

As for `CC[C@H]1OC(=O)[C@H](C)[C@@H](O)[C@H](C)[C@@H](O[C@@H]2O[C@H](C)C[C@H](N(C)C)[C@H]2O)[C@](C)(O)C[C@@H](C)CN(CCCNC(=O)[C@@]2(O)[C@H](C)C[C@H]3[C@@H]4C[C@H](F)C5=CC(=O)C=C[C@]5(C)[C@@]4(Cl)[C@@H](O)C[C@@]32C)[C@H](C)[C@@H](O)[C@]1(C)O`, the EC50 at Glucocorticoid receptor [1] came to 1.68 µM; at Glucocorticoid receptor [2], 0.35 µM.

For `CC[C@H]1OC(=O)[C@H](C)[C@@H](O[C@H]2C[C@@](C)(OC)[C@@H](O)[C@H](C)O2)[C@H](C)[C@@H](O[C@@H]2O[C@H](C)C[C@H](N(C)C)[C@H]2O)[C@](C)(O)C[C@@H](C)CN(CCCNC(=O)[C@@]2(O)C(C)C[C@H]3[C@@H]4CCC5=CC(=O)C=C[C@]5(C)[C@@]4(Cl)[C@@H](O)C[C@@]32C)[C@H](C)[C@@H](O)[C@]1(C)O` (single isomer, unassigned), the EC50 at Glucocorticoid receptor [1] is over 25 µM; on Glucocorticoid receptor [2] it was over 10 µM.

Consider `C[C@@H]1C[C@H]2[C@@H]3CCC4=CC(=O)C=C[C@]4(C)[C@@]3(F)[C@@H](O)C[C@]2(C)[C@H]1C(=O)CO` [DESOXIMETASONE], for which the Drug uptake result in data set [3] and in data set [4] was “Not Active” in each case.

As to `CC[C@H]1OC(=O)[C@H](C)[C@@H](O[C@H]2C[C@@](C)(OC)[C@@H](O)[C@H](C)O2)[C@H](C)[C@@H](O[C@@H]2O[C@H](C)C[C@H](N(C)C)[C@H]2O)[C@](C)(O)C[C@@H](C)CN(CCCNC(=O)[C@H]2CC[C@H]3[C@@H]4CCC5=CC(=O)CC[C@]5(C)[C@H]4[C@@H](O)C[C@]23C)[C@H](C)[C@@H](O)[C@]1(C)O`, the EC50 at Glucocorticoid receptor [1] is over 25 µM; at Glucocorticoid receptor [2], over 10 µM.

Take `CC[C@H]1OC(=O)[C@H](C)[C@@H](O)[C@H](C)[C@@H](O[C@@H]2O[C@H](C)C[C@H](N(C)C)[C@H]2O)[C@](C)(O)C[C@@H](C)CN(CCCNC(=O)[C@@]2(O)[C@H](C)C[C@H]3[C@@H]4C[C@H](F)C5=CC(=O)C=C[C@]5(C)[C@H]4[C@@H](O)C[C@@]32C)[C@H](C)[C@@H](O)[C@]1(C)O`: the EC50 at Glucocorticoid receptor [1] was determined as 5.91 µM; on Glucocorticoid receptor [2], 0.55 µM.

Consider `CC[C@H]1OC(=O)[C@H](C)[C@@H](O[C@H]2C[C@@](C)(OC)[C@@H](O)[C@H](C)O2)[C@H](C)[C@@H](O[C@@H]2O[C@H](C)C[C@H](N(C)C)[C@H]2O)[C@](C)(O)C[C@@H](C)CN(CCCNC(=O)[C@@]2(O)[C@H](C)C[C@H]3[C@@H]4C[C@H](F)C5=CC(=O)C=C[C@]5(C)[C@@]4(Cl)[C@@H](O)C[C@@]32C)[C@H](C)[C@@H](O)[C@]1(C)O`, for which the figures for the EC50 at Glucocorticoid receptor [1] and at Glucocorticoid receptor [2] were 3.81 µM and 1.5 µM, respectively.

For the compound `CC[C@H]1OC(=O)[C@H](C)[C@@H](O[C@H]2C[C@@](C)(OC)[C@@H](O)[C@H](C)O2)[C@H](C)[C@@H](O[C@@H]2O[C@H](C)C[C@H](N(C)C)[C@H]2O)[C@](C)(O)C[C@@H](C)CN(CCCNC(=O)[C@@]2(O)[C@H](C)C[C@H]3[C@@H]4CCC5=CC(=O)C=C[C@]5(C)[C@@]4(F)[C@@H](O)C[C@@]32C)[C@H](C)[C@@H](O)[C@]1(C)O`, the EC50 is 23 µM on Glucocorticoid receptor [1] and 2.09 µM at Glucocorticoid receptor [2].

For `CCC(=O)OCC(=O)[C@@]1(OC(=O)CC)[C@@H](C)C[C@H]2[C@@H]3CCC4=CC(=O)C=C[C@]4(C)[C@@]3(Cl)[C@@H](O)C[C@@]21C` [BECLOMETHASONE DIPROPIONATE], the outcome in the data set with Rattus norvegicus [5] and in the data set on Rattus norvegicus [7] was inactive. Further, the Activity in the data set with Rattus norvegicus [6] was 43%.

For the compound `CC[C@H]1OC(=O)[C@H](C)[C@@H](O)[C@H](C)[C@@H](O[C@@H]2O[C@H](C)C[C@H](N(C)C)[C@H]2O)[C@](C)(O)C[C@@H](C)CN(CCCNC(=O)[C@H]2[C@H](C)C[C@H]3[C@@H]4CCC5=CC(=O)C=C[C@]5(C)[C@@]4(F)[C@@H](O)C[C@@]32C)[C@H](C)[C@@H](O)[C@]1(C)O`, the results for the EC50 at Glucocorticoid receptor [1] and on Glucocorticoid receptor [2] were over 25 µM and 2.81 µM, respectively.

`CC[C@H]1OC(=O)[C@H](C)[C@@H](O[C@H]2C[C@@](C)(OC)[C@@H](O)[C@H](C)O2)[C@H](C)[C@@H](O[C@@H]2O[C@H](C)C[C@H](N(C)C)[C@H]2O)[C@](C)(O)C[C@@H](C)CN(CCCNC(=O)[C@@]2(O)CC[C@H]3[C@@H]4CCC5=CC(=O)CC[C@]5(C)[C@H]4[C@@H](O)C[C@@]32C)[C@H](C)[C@@H](O)[C@]1(C)O`: the EC50 on Glucocorticoid receptor [1] was over 25 µM; on Glucocorticoid receptor [2], over 10 µM.

As for `CC[C@H]1OC(=O)[C@H](C)[C@@H](O[C@H]2C[C@@](C)(OC)[C@@H](O)[C@H](C)O2)[C@H](C)[C@@H](O[C@@H]2O[C@H](C)C[C@H](N(C)C)[C@H]2O)[C@](C)(O)C[C@@H](C)CN(CCCNC(=O)[C@@]2(O)[C@H](C)C[C@H]3[C@@H]4C[C@H](F)C5=CC(=O)C=C[C@]5(C)[C@@]4(F)[C@@H](O)C[C@@]32C)[C@H](C)[C@@H](O)[C@]1(C)O`, the EC50 is over 25 µM at Glucocorticoid receptor [1] and 0.91 µM on Glucocorticoid receptor [2].

On to `C[C@@H]1C[C@H]2[C@@H]3CCC4=CC(=O)C=C[C@]4(C)[C@@]3(F)[C@@H](O)C[C@]2(C)[C@@]1(O)C(=O)CO` [DEXAMETHASONE], for which the Drug uptake result in data set [3] and in data set [4] was “Not Active” throughout.
